Assay results: ChEMBL document CHEMBL1641365, “Synthesis, in vitro and in vivo preliminary evaluation of anti-angiogenic properties of some pyrroloazaflavones” (Bioorg Med Chem, 2011)
pIC50: −log10 of the molar value. Active and inactive are the calls of the source. The calls are words filed in the database; no cut-off is given here.

What was measured:
[1] = test system: HUVEC; test: Growth inhibition of HUVEC cells after 20 hrs by MTT assay; type: cell-based; settings: Homo sapiens
How it was run: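 Primary HUVECs, passages 2–4, were seeded at 2 × 10⁴ cells/cm². After 24 h they were exposed to a range of concentrations (10 to 10⁻⁵ µM). After 20 h, MTT (0.5 mg/mL) was read. IC50 is the concentration giving a 50% viability drop versus untreated cells; 10 µM was the top concentration. Values are means ± SD of at least three independent experiments.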

[2] = test system: HUVEC; test: Antiangiogenic activity against FGF2-induced HUVEC assessed as inhibition of cell proliferation at 10^-2 uM after 24 hrs; type: functional, cell-based; settings: Homo sapiens
[3] = test system: HUVEC; test: Induction of apoptosis in HUVEC cells assessed as proapoptotic effect after 24 hrs by TUNEL assay; type: functional, cell-based; settings: Homo sapiens
[4] = test system: HUVEC; test: Inhibition of growth factor-induced angiogenesis in HUVEC cells assessed as inhibition of cell migration at 10^-2 uM after 4 hrs by fluorescence microscopy; type: functional, cell-based; settings: Homo sapiens
[5] = test system: HUVEC; test: Antiangiogenic activity against FGF2-induced in HUVEC cells assessed as inhibition of capillary-like formation at 10^-2 uM after 18 hrs by Matrigel assay; type: functional, cell-based; settings: Homo sapiens
[6] = test system: HUVEC; test: Antiangiogenic activity against FGF2-induced in HUVEC cells assessed as inhibition of morphological change at 10^-2 uM after 18 hrs by capillary-like formation assay; type: functional, cell-based; settings: Homo sapiens
[7] = test system: Mus musculus; test: Antiangiogenic activity against FGF2-induced C57/BL6 mouse assessed as inhibition of angiogenesis at 0.01 uM, sc after 7 days by Matrigel plug assay; type: functional, organism-based
How it was run: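 Matrigel with heparin, with or without FGF-2 200 ng/plug plus test agent 0.01 µM, injected subcutaneously into the dorsal area of C57/BL6 mice. Animals were killed after 7 days. Plugs were removed and steeped overnight at 4 °C in 0.1% Brij-35 in PBS. Hemoglobin content of the plugs was measured.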

[8] = test system: HUVEC; test: Antiangiogenic activity against FGF2-induced HUVEC assessed as inhibition of cell proliferation at 10^-3 uM after 24 hrs; type: functional, cell-based; settings: Homo sapiens
[9] = test system: HUVEC; test: Inhibition of growth factor-induced angiogenesis in HUVEC cells assessed as inhibition of cell migration at 10^-3 uM after 4 hrs by fluorescence microscopy; type: functional, cell-based; settings: Homo sapiens
[10] = test system: HUVEC; test: Antiangiogenic activity against FGF2-induced in HUVEC cells assessed as inhibition of capillary-like formation at 10^-3 uM after 18 hrs by Matrigel assay; type: functional, cell-based; settings: Homo sapiens
[11] = test system: HUVEC; test: Antiangiogenic activity against FGF2-induced in HUVEC cells assessed as inhibition of morphological change at 10^-3 uM after 18 hrs by capillary-like formation assay; type: functional, cell-based; settings: Homo sapiens
[12] = test system: HUVEC; test: Antiangiogenic activity against FGF2-induced in HUVEC cells assessed as inhibition of morphological change at 10^-3 uM after 18 hrs by capillary-like formation assay; settings: Homo sapiens
[13] = test system: HUVEC; test: Antiangiogenic activity against FGF2-induced HUVEC assessed as inhibition of cell proliferation at 10^-4 uM after 24 hrs; type: functional, cell-based; settings: Homo sapiens
[14] = test system: HUVEC; test: Inhibition of growth factor-induced angiogenesis in HUVEC cells assessed as inhibition of cell migration at 10^-4 uM after 4 hrs by fluorescence microscopy; type: functional, cell-based; settings: Homo sapiens
[15] = test system: HUVEC; test: Antiangiogenic activity against FGF2-induced in HUVEC cells assessed as inhibition of capillary-like formation at 10^-4 uM after 18 hrs by Matrigel assay; type: functional, cell-based; settings: Homo sapiens
[16] = test system: HUVEC; test: Antiangiogenic activity against FGF2-induced HUVEC assessed as inhibition of cell proliferation at 10^-5 uM after 24 hrs; type: functional, cell-based; settings: Homo sapiens
[17] = test system: HUVEC; test: Inhibition of growth factor-induced angiogenesis in HUVEC cells assessed as inhibition of in cell migration at 10^-5 uM after 4 hrs by fluorescence microscopy; type: functional, cell-based; settings: Homo sapiens
[18] = test system: HUVEC; test: Antiangiogenic activity against FGF2-induced in HUVEC cells assessed as inhibition of capillary-like formation at 10^-5 uM after 18 hrs by Matrigel assay; type: functional, cell-based; settings: Homo sapiens

With `COc1cccc(-c2cc(O)c3ccc4[nH]ccc4c3n2)c1` the pIC50 [1] was 5.24, the Activity [2] was “Active” and the Activity [3] was “Active”. The inhibition [4] was “Active”.

For `Cc1cc2c(ccc3c(=O)cc(-c4ccccc4)[nH]c32)[nH]1`, the pIC50 [1] was < 5.00.

In the case of `CCOC(=O)CCn1ccc2c3[nH]c(-c4ccccc4)cc(=O)c3ccc21`, the pIC50 [1] was 5.24, the Activity [3] was “Active” and the inhibition [4] was “Active”. The Activity [5] was “Active”, the Activity [6] was “Active” and the Activity [7] was “Active”.

In the case of `O=[N+]([O-])c1cccc(-c2cc(O)c3ccc4[nH]ccc4c3n2)c1`, the pIC50 [1] was 6.35, the Activity [8] was “Active” and the Activity [3] was “Active”. The inhibition [9] was “Active”, the Activity [10] was “Active” and the Activity [11] was “Active”. The Activity [7] was “Active” and the Activity [12] was “Active”.

In the case of `Oc1cc(-c2ccccc2)nc2c1ccc1[nH]ccc12`, the pIC50 [1] was 7.37, the Activity [13] was “Active” and the Activity [3] was “Active”. For the same compound, the inhibition [14] was “Active”, the Activity [15] was “Active” and the Activity [7] was “Active”.

`CC[C@]1(O)C[C@@H]2CN(CCc3c([nH]c4ccccc34)[C@@](C(=O)OC)(c3cc4c(cc3OC)N(C)[C@H]3[C@@](O)(C(=O)OC)[C@H](OC(C)=O)[C@]5(CC)C=CCN6CC[C@]43[C@@H]65)C2)C1` [VINBLASTINE] was tested, and the pIC50 [1] was 7.31, the Activity [16] was “Active” and the inhibition [17] was “Active”. For the same compound, the Activity [18] was “Active”.

In the case of `CCn1ccc2c3[nH]c(-c4ccccc4)cc(=O)c3ccc21`, the pIC50 [1] was 5.09, the Activity [3] was “Active” and the inhibition [4] was “Active”. For the same compound, the Activity [5] was “Active” and the Activity [6] was “inactive”.

For `Oc1cc(-c2cccs2)nc2c1ccc1[nH]ccc12`, the pIC50 [1] was < 5.00.

In the case of `O=c1cc(-c2ccccc2)[nH]c2c1ccc1c2ccn1CC1CC1`, the pIC50 [1] was 5.38, the Activity [3] was “Active” and the inhibition [4] was “Active”. The Activity [5] was “Active”, the Activity [6] was “inactive” and the Activity [7] was “Active”.

With `O=c1cc(-c2ccc[nH]2)[nH]c2c1ccc1[nH]ccc12` the pIC50 [1] was < 5.00.
